Reference: ChEMBL document CHEMBL4732073, “1-BENZYLSPIRO[PIPERIDINE-4,1'-PYRIDO[3,4-b]indole] 'co-potentiators' for minimal function CFTR mutants” (Eur J Med Chem, 2021)
pEC50: −log10 of the molar value. The source made the active and inactive calls. The calls are words filed in the database; no cut-off is given here.

Tested on: Cystic fibrosis transmembrane conductance regulator (Homo sapiens), P13569 [N1303K]
Assay: (§1) Potentiation of CFTR N1303K mutant (unknown origin) expressed in rat FRT cells assessed as increase in VX-770-stimulated chloride current in presence of forskolin by short circuit method
Format: cell-based
Details: not given
Method in brief: (§2)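 FRT cells stably expressing the mutant CFTR, corrected with 3 μM VX-661 for 18–24 hours, then grown on permeable supports. Short-circuit current at 37 °C in HCO3-buffered solutions with a chloride gradient. Basolateral membrane permeabilized with 250 μg/ml amphotericin B. Additions: 20 μM forskolin, 5 μM VX-770, test compound at a range of concentrations, then 10 μM CFTRinh-172. Concentration dependence n=3, mean ± S.E.M.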

Chain of Cystic fibrosis transmembrane conductance regulator (Homo sapiens), P13569 [N1303K] (P13569 whole entry N1303K): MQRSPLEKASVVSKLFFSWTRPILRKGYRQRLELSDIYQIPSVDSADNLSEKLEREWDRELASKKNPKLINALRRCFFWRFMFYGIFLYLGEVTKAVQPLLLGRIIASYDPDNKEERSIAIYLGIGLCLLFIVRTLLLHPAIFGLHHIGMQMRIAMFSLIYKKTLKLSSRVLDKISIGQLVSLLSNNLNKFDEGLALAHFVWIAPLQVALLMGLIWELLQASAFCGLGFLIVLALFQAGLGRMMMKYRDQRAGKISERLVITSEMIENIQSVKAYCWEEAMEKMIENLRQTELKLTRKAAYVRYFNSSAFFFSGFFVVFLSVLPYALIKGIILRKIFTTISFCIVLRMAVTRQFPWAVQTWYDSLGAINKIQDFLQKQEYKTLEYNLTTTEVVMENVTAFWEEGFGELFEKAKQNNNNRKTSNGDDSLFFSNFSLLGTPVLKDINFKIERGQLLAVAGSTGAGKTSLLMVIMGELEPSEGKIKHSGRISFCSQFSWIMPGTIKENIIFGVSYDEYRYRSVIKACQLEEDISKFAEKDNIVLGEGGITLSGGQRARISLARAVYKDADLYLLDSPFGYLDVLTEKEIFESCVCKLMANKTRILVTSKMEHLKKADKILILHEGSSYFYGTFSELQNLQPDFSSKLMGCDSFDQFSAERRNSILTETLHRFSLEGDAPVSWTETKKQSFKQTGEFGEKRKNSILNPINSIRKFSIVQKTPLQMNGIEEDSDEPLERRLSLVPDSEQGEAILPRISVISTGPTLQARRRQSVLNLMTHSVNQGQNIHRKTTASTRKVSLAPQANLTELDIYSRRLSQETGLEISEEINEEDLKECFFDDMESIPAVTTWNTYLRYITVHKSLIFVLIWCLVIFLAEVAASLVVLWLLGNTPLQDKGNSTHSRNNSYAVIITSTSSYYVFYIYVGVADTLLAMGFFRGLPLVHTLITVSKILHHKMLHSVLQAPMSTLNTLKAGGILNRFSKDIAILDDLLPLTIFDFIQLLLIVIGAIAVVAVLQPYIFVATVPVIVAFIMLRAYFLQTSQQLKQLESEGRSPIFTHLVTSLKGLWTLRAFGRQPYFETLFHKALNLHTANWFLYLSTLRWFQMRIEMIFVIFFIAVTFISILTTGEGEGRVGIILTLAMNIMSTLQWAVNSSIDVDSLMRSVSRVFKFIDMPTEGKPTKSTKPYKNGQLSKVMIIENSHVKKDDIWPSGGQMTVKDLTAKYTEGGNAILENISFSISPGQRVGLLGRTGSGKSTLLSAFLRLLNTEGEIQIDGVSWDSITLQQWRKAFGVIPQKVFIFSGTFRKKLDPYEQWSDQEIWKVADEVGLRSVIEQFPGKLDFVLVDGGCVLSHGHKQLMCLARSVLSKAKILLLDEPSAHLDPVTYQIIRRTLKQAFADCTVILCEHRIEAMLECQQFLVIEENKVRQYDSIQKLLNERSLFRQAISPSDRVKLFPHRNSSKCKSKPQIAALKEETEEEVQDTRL

Row | Structure (SMILES) | Activity
1 | COc1ccc2c(c1)c1c(n2C)C2(CCN(Cc3ccc(F)cc3F)CC2)NCC1 | inactive
2 | COc1ccc2[nH]cc(CCNC3CCN(Cc4ccccc4)CC3)c2c1 | inactive
3 | COc1ccc2[nH]c3c(c2c1)CCNC31CCCN(Cc2ccc(F)cc2F)C1 (configuration not stated) | inactive
4 | COc1ccc2[nH]c3c(c2c1)CCN[C@@]31CCN2Cc3ccccc3C[C@H]2C1 (racemic) | inactive
5 | COc1ccc2[nH]c3c(c2c1)CCNC31CCN(Cc2ccc(F)cc2F)C1 (configuration not stated) | inactive
6 | COc1ccc2[nH]c3c(c2c1)CCNC31CCN(Cc2ccc(C(C)(C)C)cc2)CC1 | inactive
7 | COc1ccc2[nH]c3c(c2c1)CCNC31CCNCC1 | inactive

Target: Cystic fibrosis transmembrane conductance regulator (Homo sapiens, UniProt P13569, N1303K)
Assay: as §1
Format: cell-based
Details: not given
Method in brief: as §2

Chain of Cystic fibrosis transmembrane conductance regulator (P13569 whole entry N1303K): as above

Row | Structure (SMILES) | pEC50
8 | Fc1ccc(CN2CCC3(CC2)NCCc2c3[nH]c3ccc(Br)cc23)c(F)c1 | 4.68
9 | COc1ccc2[nH]c3c(c2c1)CCNC31CCN(Cc2ccc([N+](=O)[O-])cc2F)CC1 | 5.23
10 | COc1ccc2[nH]c3c(c2c1)CCNC31CCN(Cc2cc(F)cc(F)c2)CC1 | 4.95
11 | COc1ccc2[nH]c3c(c2c1)CCNC31CCN(Cc2ccc(Br)cc2F)CC1 | 5.80
12 | COc1ccc2[nH]c3c(c2c1)CCNC31CCN(Cc2cccc(F)c2F)CC1 | 4.87
13 | COc1ccc2[nH]c3c(c2c1)CCNC31CCN(C(C)c2ccccc2)CC1 (configuration not stated) | 4.70
14 | COc1ccc2[nH]c3c(c2c1)CCNC31CCN(Cc2ccc(F)cc2F)CC1 | 5.70
15 | COc1ccc2[nH]c3c(c2c1)CCNC31CCCN(Cc2ccc(F)cc2F)CC1 (configuration not stated) | 4.70
16 | COc1ccc2[nH]c3c(c2c1)CCNC31CCN(Cc2ccco2)CC1 | 4.79
17 | COc1ccc2[nH]c3c(c2c1)CCNC31CCN(Cc2ccccc2Cl)CC1 | 5.66
18 | COc1ccc2[nH]c3c(c2c1)CCNC31CCN(Cc2cc(F)ccc2F)CC1 | 4.95
19 | COc1ccc2[nH]c3c(c2c1)CCNC31CCN(Cc2cc(Cl)ccc2[N+](=O)[O-])CC1 | 5.15
20 | COc1ccc2[nH]c3c(c2c1)CCNC31CCN(Cc2ccccc2)CC1 | 4.90
21 | COc1ccc2[nH]c3c(c2c1)CCNC31CCN(Cc2ccc(F)c(F)c2)CC1 | 4.96
22 | COc1ccc2[nH]c3c(c2c1)CCNC31CCN(Cc2ccccn2)CC1 | 4.94
23 | COc1ccc2[nH]c3c(c2c1)CCNC31CCN(Cc2cccnc2)CC1 | 4.77
24 | Fc1ccc(CN2CCC3(CC2)NCCc2c3[nH]c3ccccc23)c(F)c1 | 5.09
25 | COc1ccc2[nH]c3c(c2c1)CCNC31CCN(Cc2ccc(Br)c(F)c2)CC1 | 5.74
26 | COc1ccc2[nH]c3c(c2c1)CCNC31CCN(Cc2c(F)ccc(Cl)c2F)CC1 | 5.35
27 | COc1ccc2[nH]c3c(c2c1)CCNC31CCN(Cc2ccc(Cl)cc2Cl)CC1 | 5.74
28 | COc1ccc2[nH]c3c(c2c1)CCNC31CCN(Cc2cc(F)cc(Cl)c2)CC1 | 5.60

Tested on: Cystic fibrosis transmembrane conductance regulator (Homo sapiens), P13569 [N1303K]
Assay: Potentiation of CFTR N1303K mutant (unknown origin) expressed in human 16HBE14o- cells assessed as increase in VX-770-stimulated chloride current in presence of forskolin by short circuit method
Format: cell-based
Details: filed as activator
Method in brief: (§3)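 Gene-edited 16HBE14o- cells grown on permeable supports; short-circuit current at 37 °C with a chloride gradient in Hepes-buffered solutions. Sequential additions: 20 μM forskolin, 5 μM VX-770, 10 μM test compound, then 10 μM CFTRinh-172. Change in current (ΔIsc) reported as mean ± S.E.M., n = 3.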

Row | Structure (SMILES) | Activity
29 | COc1ccc2[nH]c3c(c2c1)CCNC31CCN(Cc2cc(F)c(F)cc2F)CC1 | Active

Tested on: 16HBE14o-
Assay: Potentiation of CFTR I1234del mutant (unknown origin) expressed in human 16HBE14o- cells assessed as increase in VX-770-stimulated chloride current in presence of forskolin by short circuit method
Format: cell-based
Details: filed as activator
Method in brief: as §3

Row | Structure (SMILES) | Activity
30 | COc1ccc2[nH]c3c(c2c1)CCNC31CCN(Cc2cc(F)c(F)cc2F)CC1 | Active

Tested on: Cystic fibrosis transmembrane conductance regulator (Homo sapiens), P13569 [R347P]
Assay: Potentiation of CFTR R347P mutant (unknown origin) expressed in rat FRT cells assessed as effect on VX-770-stimulated chloride current in presence of forskolin by short circuit method
Format: cell-based
Details: not given
Method in brief: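 R347P-CFTR FRT cells, corrected with 3 μM VX-661 for 18–24 h. Short-circuit current at 37 °C in HCO3-buffered solutions with a chloride gradient. Basolateral membrane permeabilized with 250 μg/ml amphotericin B. Sequential additions: 20 μM forskolin, 5 μM VX-770, 20 μM test compound, then 10 μM CFTRinh-172.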

Chain of Cystic fibrosis transmembrane conductance regulator (Homo sapiens), P13569 [R347P] (P13569 whole entry R347P): as the sequence (P13569 whole entry N1303K) above, with R347P, K1303N counted along it

Row | Structure (SMILES) | Activity
31 | COc1ccc2[nH]c3c(c2c1)CCNC31CCN(Cc2cc(F)c(F)cc2F)CC1 | inactive

Tested on: not listed separately
Assay: Potentiation of CFTR I1234del mutant (unknown origin) expressed in rat FRT cells assessed as increase in VX-770-stimulated chloride current in presence of forskolin by short circuit method
Format: cell-based
Details: Homo sapiens
Method in brief: as §2

Row | Structure (SMILES) | pEC50
32 | COc1ccc2[nH]c3c(c2c1)CCNC31CCN(Cc2cc(F)c(F)cc2F)CC1 | 6.15
